Only some compounds are listed: those with a hit (about 3.7% of all), similar ones and a draw of the others.
KCNK9 inh: human KCNK9 channel inhibition. Q9NPC2. HEK293 KCNK9, FluxOR thallium flux fluorescence; hits give low values. B-score at 10 µM. 310,000 compounds, 1.2% hits. AID 488922;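 active = ratio B-score over 3 SD below the library mean, with starting fluorescence within 5 SD of its mean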;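 also: negative B-score means less thallium flux so channel inhibition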
KCNQ1 pot: potentiators or activators of human KCNQ1 potassium channel. 310,000 compounds, 0.35% hits. P51787. CHO-K1 KCNQ1, thallium flux FluxOR fluorescence; hits give high values. B-score at 10 µM;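 active = fluorescence ratio B-score, a plate-corrected score, at least three library SD, with initial intensity B-score within 5 SD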
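Medium – assay buffer, equal DMSO in all wells · Material – CHO-K1 cell line with stable KCNQ1 potassium channel expression · Signal – kinetic FluxOR thallium fluorescence, 10-s 1-Hz baseline, 110-s post-stimulus read · Compound – single concentration per compound, DMSO matched to controls · Schedule – 37 °C overnight plating, 90-min dark dye load, 20-min compound pretreatment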
KCNQ1 inh: human KCNQ1 channel inhibition; CHO-K1 KCNQ1, FluxOR thallium flux fluorescence; hits give high values; B-score at 10 µM; 310,000 compounds, 1.3% hits;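 active = compounds whose thallium flux B-score, printed positive for inhibition, exceeds three library SD while starting fluorescence stays within three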;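 also: channel opened by potassium depolarization with thallium stimulus after 20 min compound exposure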
hERG protect: compounds protecting human hERG from proarrhythmic drug block; 310,000 compounds, 0.51% hits; Q12809; AID 1511; activation (rescue from dofetilide block), less the hit threshold, % at 10 µM; CHO-hERG, FluxOR thallium flux, dofetilide IC70 present;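 active = activation above the mean of controls blocked by dofetilide plus 5 SD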;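 also: thallium influx through hERG after potassium depolarization seen as dye fluorescence rise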
Target sequence (Q12809 whole entry, looked up): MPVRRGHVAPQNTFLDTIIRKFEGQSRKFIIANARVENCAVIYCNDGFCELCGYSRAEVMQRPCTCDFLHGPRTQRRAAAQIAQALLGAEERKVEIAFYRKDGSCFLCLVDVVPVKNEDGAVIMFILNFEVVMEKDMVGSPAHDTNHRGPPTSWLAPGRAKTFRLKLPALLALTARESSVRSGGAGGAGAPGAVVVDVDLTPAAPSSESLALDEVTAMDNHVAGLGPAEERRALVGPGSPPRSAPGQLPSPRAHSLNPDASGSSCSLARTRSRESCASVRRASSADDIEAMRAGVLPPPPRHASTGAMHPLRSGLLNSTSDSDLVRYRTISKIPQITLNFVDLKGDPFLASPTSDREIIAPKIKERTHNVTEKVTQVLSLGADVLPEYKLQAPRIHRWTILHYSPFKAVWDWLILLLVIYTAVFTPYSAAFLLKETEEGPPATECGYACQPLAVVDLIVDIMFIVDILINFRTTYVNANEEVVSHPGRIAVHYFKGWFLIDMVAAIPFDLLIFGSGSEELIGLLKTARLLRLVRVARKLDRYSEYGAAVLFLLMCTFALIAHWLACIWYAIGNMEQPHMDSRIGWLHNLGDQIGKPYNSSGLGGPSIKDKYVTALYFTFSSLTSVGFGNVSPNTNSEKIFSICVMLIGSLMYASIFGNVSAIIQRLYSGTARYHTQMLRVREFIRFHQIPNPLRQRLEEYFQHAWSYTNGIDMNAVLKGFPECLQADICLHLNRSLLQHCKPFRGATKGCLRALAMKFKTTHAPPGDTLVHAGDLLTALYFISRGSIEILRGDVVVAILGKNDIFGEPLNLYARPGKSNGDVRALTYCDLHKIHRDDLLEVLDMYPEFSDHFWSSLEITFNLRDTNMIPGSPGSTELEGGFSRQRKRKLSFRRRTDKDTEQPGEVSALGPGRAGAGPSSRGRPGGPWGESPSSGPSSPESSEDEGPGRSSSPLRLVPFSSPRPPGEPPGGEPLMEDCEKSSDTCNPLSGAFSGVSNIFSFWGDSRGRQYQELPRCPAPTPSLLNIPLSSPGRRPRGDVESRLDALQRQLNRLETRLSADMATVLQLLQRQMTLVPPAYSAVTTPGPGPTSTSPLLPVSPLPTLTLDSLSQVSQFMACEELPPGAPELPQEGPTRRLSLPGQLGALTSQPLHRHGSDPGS
Kir21 inh: inhibitors of mouse Kir2.1 inward-rectifier potassium channel; 310,000 compounds, 0.85% hits; B-score at 10 µM; HEK293-Kir2.1, FluxOR thallium flux fluorescence; hits give low values;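 active = fluorescence ratio B-score at or below minus 3 SD of library scores, with starting-brightness B-score within 2 SD, cut at about -4.2 in these data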;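 also: channel flux triggered by added potassium and thallium sulfate stimulus; B-score of peak minus minimum fluorescence over baseline after thallium stimulus; more negative B-score means stronger Kir2.1 block with less thallium influx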
KCNK3 block: human KCNK3 channel inhibition, primary screen. CHO-KCNK3 thallium flux, FluxOR fluorescence; hits give low values. B-score at 10 µM. 340,000 compounds, 0.84% hits. AID 602410;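 active = B-score under library mean minus 4 SD, starting fluorescence ratio at most library mean plus 5 SD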;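 also: more negative B-score means stronger inhibition of thallium flux through KCNK3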
KCNQ1 inh valid: confirmation of human KCNQ1 potassium channel inhibitors. shares compounds with KCNQ1 inh. KCNQ1 cell line, FluxOR thallium flux fluorescence. inhibition, % at 10 µM. 1,600 compounds, 93% hits;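 active = primary screen active, with duplicate mean exceeding buffer control mean plus 3 SD of buffer wells, cut at about 28% in these data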;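 also: 0% = buffer control ratio and 100% = XE991 inhibitor control ratio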
CHO KCNQ1 ctr: KCNQ1 inhibitor counter-screen hit in parental CHO cells; AID 588366; shares compounds with KCNQ1 inh; parental CHO-K1, FluxOR thallium flux fluorescence ratio; hits give low values; zero means no signal rise above baseline; fluorescence ratio (Tl flux) at 10 µM; 1,600 compounds, 21% hits;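 active = mean of duplicate thallium-flux fluorescence ratios in parental host cells more than 5 SD below the buffer control mean, cut at about 0.38 in these data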;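 also: ratio is peak minus minimum fluorescence divided by baseline fluorescence; actives read low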
KCNQ1 APC inh: human KCNQ1 inhibition validated by electrophysiology. 490 compounds, 20% hits. KCNQ1-CHO cells, automated patch clamp current. AID 624120. shares compounds with KCNQ1 inh. calls only at 10 µM;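 active = KCNQ1 current drop exceeding 3 SD of negative control wells, seen in both duplicate runs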;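 also: steady state current during a 2 s step from -80 to +40 mV; negative values mean current inhibition and positive values mean potentiation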
KCNQ2 inh: rat KCNQ2 inhibition in KCNQ1 inhibitor specificity screen; 1,600 compounds, 71% hits; inhibition, % at 10 µM; shares compounds with KCNQ1 inh; KCNQ2 cells, FluxOR thallium flux fluorescence;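 active = mean percent inhibition of the KCNQ2 thallium signal more than 5 SD above the buffer-only control wells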;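 also: KCNQ2 expressed in CHO cells; 0% = buffer control wells and 100% = XE-991 inhibitor control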
KCNQ1 KCNE1 spec: selectivity of KCNQ1 inhibitors: inhibition of human KCNQ1/KCNE1 channel | 1,600 compounds, 77% hits | KCNQ1/KCNE1 cells, FluxOR thallium flux fluorescence | inhibition, % at 10 µM | AID 652147 | shares compounds with KCNQ1 inh;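 active = mean percent inhibition of duplicate wells above the buffer-only control mean plus 3 SD of those controls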;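 also: 0% = buffer only wells and 100% = XE-991 inhibitor control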
KCNK9 inh conf: human KCNK9 inhibitor confirmation. HEK293 KCNK9 cells, FluxOR thallium flux fluorescence. shares compounds with KCNK9 inh. 4,900 compounds, 43% hits. AID 492992. inhibition, % at 10 µM;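 active = thallium signal inhibited by more than 5 SD of the compound-free buffer control wells, on both duplicate plates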;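 also: 0% = assay buffer control wells without compound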
Kir2-1 spec: tests whether KCNK9 modulators also affect mouse Kir2.1. shares compounds with KCNK9 inh. Kir2.1 cells, FluxOR thallium flux fluorescence. inhibition, % at 10 µM. 4,900 compounds, 4% hits. AID 492993;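 active = thallium signal drop more than 5 SD beyond the mean of the no-compound control wells, seen in both duplicate plates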;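 also: signal is fluorescence rise after thallium addition divided by baseline fluorescence; plate controls were assay buffer only for no effect and full block by chlorpromazine control for full effect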
KCNK9 uninduced: second counter-screen for KCNK9 modulators: effect in non-induced cells. shares compounds with KCNK9 inh. non-induced KCNK9-HEK293, FluxOR thallium flux. inhibition, % at 10 µM. 4,900 compounds, 40% hits. AID 492997;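 active = thallium signal drop beyond 5 SD of the untreated control mean, on both duplicate plates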;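 also: plate controls were buffer only IC0 wells for no effect and SID17386958 at its maximal inhibitory level for full effect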
The depositor's hits bear a star.

What do the screens show for `Cc1cc(NNC(=O)c2cccc(C(F)(F)F)c2)nc2c1c(C)nn2C`?
KCNK9 inh: inactive; KCNQ1 pot: inactive; KCNQ1 inh: inactive; hERG protect: -12; Kir21 inh: -1.3; KCNK3 block: inactive

What do the screens show for `Cc1cc2c(cc1C)N(Cc1ccc(Cl)cc1)C1=NCCCN12`?
KCNK9 inh: inactive; KCNQ1 pot: inactive; KCNQ1 inh: 7*; hERG protect: -16; Kir21 inh: -2.2; KCNK3 block: inactive; KCNQ1 inh valid: 91*; CHO KCNQ1 ctr: 0.41; KCNQ1 APC inh: active; KCNQ2 inh: 105%*; KCNQ1 KCNE1 spec: 98%*

How did CCOC(=O)C(=CNc1ccc(S(N)(=O)=O)cc1)C(=O)OCC do in these assays?
KCNK9 inh: inactive; KCNQ1 pot: inactive; KCNQ1 inh: inactive; hERG protect: -8; Kir21 inh: 0.98; KCNK3 block: inactive

How did O=C(NCc1ccccc1)c1cccc(COc2ccc3c(c2)CCC3)c1 do in these assays?
KCNK9 inh: inactive; KCNQ1 pot: inactive; KCNQ1 inh: 7*; hERG protect: -8; Kir21 inh: 1.1; KCNK3 block: inactive; KCNQ1 inh valid: 98*; CHO KCNQ1 ctr: 0.39; KCNQ1 APC inh: active; KCNQ2 inh: 112%*; KCNQ1 KCNE1 spec: 139%*; KCNK9 inh conf: inactive; Kir2-1 spec: inactive; KCNK9 uninduced: inactive

How did Clc1ccc2[nH]c(-c3ccccc3)cc2c1 do in these assays?
KCNK9 inh: inactive; KCNQ1 pot: inactive; KCNQ1 inh: 9*; hERG protect: -3; Kir21 inh: -0.05; KCNK3 block: inactive; KCNQ1 inh valid: 131*; CHO KCNQ1 ctr: 0.52; KCNQ1 APC inh: inactive; KCNQ2 inh: 92%*; KCNQ1 KCNE1 spec: 132%*

How did COCc1nc2ccccc2n1Cc1cccc(C)c1 do in these assays?
KCNK9 inh: inactive; KCNQ1 pot: inactive; KCNQ1 inh: inactive; hERG protect: -7; Kir21 inh: -0.4; KCNK3 block: inactive

What do the screens show for `CCS(=O)(=O)c1ncc(Cl)c(C(=O)Nc2ccccc2OC)n1`?
KCNK9 inh: inactive; KCNQ1 pot: inactive; KCNQ1 inh: 11*; hERG protect: -10; Kir21 inh: 0; KCNK3 block: inactive; KCNQ1 inh valid: 73*; CHO KCNQ1 ctr: 0.38; KCNQ2 inh: 63%*; KCNQ1 KCNE1 spec: 66%*

Results for COc1cc(C(=O)Nc2cccc(C)c2C)ccc1OCC(=O)N1CCOCC1 ?
KCNK3 block: inactive

How did O=C(COC(=O)c1ccccc1Cc1ccccc1)Nc1ccc(SC(F)F)cc1 do in these assays?
KCNK9 inh: inactive; KCNQ1 pot: inactive; KCNQ1 inh: 7*; hERG protect: -8; Kir21 inh: 0.76; KCNK3 block: inactive; KCNQ1 inh valid: 86*; CHO KCNQ1 ctr: 0.41; KCNQ2 inh: 128%*; KCNQ1 KCNE1 spec: 101%*

What do the screens show for `Cc1cc(NCCNC2=CC(=O)CCC2)nc2ccccc12`?
KCNK9 inh: inactive; KCNQ1 pot: inactive; KCNQ1 inh: inactive; hERG protect: -5; Kir21 inh: 2.1; KCNK3 block: inactive

Results for O=C(O)CN1C(=O)/C(=C\c2cc(Br)ccc2OCc2ccccc2Cl)SC1=S ?
KCNK9 inh: inactive; KCNQ1 pot: inactive; KCNQ1 inh: inactive; hERG protect: -10; Kir21 inh: 0.76; KCNK3 block: inactive

How did Cc1ccc(S(=O)(=O)Nc2ccc(SC(F)F)cc2)c(C)c1 do in these assays?
KCNK9 inh: inactive; KCNQ1 pot: inactive; KCNQ1 inh: 6*; hERG protect: -10; Kir21 inh: -0.48; KCNK3 block: inactive; KCNQ1 inh valid: 26*; CHO KCNQ1 ctr: 0.45; KCNQ2 inh: inactive; KCNQ1 KCNE1 spec: 136%*

What do the screens show for `O=C1/C(=C\c2cc(Br)cc(Br)c2O)SC(=S)N1Cc1ccccc1`?
KCNK9 inh: inactive; KCNQ1 pot: inactive; KCNQ1 inh: inactive; hERG protect: -8; Kir21 inh: -0.43; KCNK3 block: inactive

What do the screens show for `Cc1cccc(/C=C/c2onc(C)c2S(=O)(=O)N2CCC(C(=O)N3CCC(C)CC3)CC2)c1`?
KCNK9 inh: inactive; KCNQ1 pot: inactive; KCNQ1 inh: 6*; hERG protect: -8; Kir21 inh: 0.84; KCNK3 block: inactive; KCNQ1 inh valid: 52*; CHO KCNQ1 ctr: 0.44; KCNQ2 inh: inactive; KCNQ1 KCNE1 spec: 56%*; KCNK9 inh conf: inactive; Kir2-1 spec: inactive; KCNK9 uninduced: inactive
